Compound activity from PubChem.
Most compounds without a hit are left out; they make up all but 3.9% or so of the library.
Rad51 HR inh: human RAD51 strand exchange inhibitors, primary screen, biochemical, fluorescence | DNA repair protein RAD51 homolog 1 (Homo sapiens), Q06609 | hRad51 DNA strand exchange, fluorescence dequenching | inhibition, % at 10 µM | 200,000 compounds, 0.085% hits;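 active = inhibition above 40% at the single screening dose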;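 note: 0% = DMSO control wells and 100% = blanks with heterologous ssDNA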
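Test system: preformed human Rad51 ssDNA filaments. Compound dosing: single dose, 10 µM final compound. Incubation: filaments 15 min 37 °C, then compound 30 min. Technique: FRET fluorescence dequenching, excitation 485 nm, emission 520 nm. Read-out basis: percent inhibition from fluorescence, normalised to plate control and blank means. Benchmarks: plate controls and plate blanks.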
FLuc stim CS: FLuc activators, initial screening, artefact control for FLuc-dependent activation tests, biochemical, ATPlite luminescence | ATPlite luciferase biochemical, 10 min; 0 = ATP-free wells, 1 = DMSO control | activation factor at 10 µM | 200,000 tested, under 10 active;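 active = luciferase activation factor, scaled between plate controls, of at least 2 with compound at 10 µM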
Target sequence (P08659 whole entry, looked up): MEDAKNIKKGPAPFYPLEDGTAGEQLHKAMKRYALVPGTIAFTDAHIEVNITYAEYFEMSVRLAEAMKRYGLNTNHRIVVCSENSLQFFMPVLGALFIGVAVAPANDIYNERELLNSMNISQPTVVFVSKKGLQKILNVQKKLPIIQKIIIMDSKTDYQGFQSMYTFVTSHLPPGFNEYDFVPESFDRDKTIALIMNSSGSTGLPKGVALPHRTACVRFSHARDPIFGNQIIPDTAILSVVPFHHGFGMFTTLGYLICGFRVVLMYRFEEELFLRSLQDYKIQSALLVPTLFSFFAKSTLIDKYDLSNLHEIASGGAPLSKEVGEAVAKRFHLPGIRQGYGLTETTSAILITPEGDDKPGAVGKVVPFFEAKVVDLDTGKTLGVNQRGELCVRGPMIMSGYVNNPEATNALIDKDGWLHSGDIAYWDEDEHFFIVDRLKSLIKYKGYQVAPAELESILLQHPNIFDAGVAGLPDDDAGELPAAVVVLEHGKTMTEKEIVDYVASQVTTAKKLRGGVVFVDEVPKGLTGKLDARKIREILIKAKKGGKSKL
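assay system = Luciferase/luciferin detection reagent, cell-free biochemical luciferase assay | also added = ATP substrate | times = 10 min post-reagent at room temperature | measured by = luminescence from luciferase reaction | measure = luciferase activation, seen as luminescence increase over controls | benchmarks = low control with PBS replacing ATP, high control enzyme plus ATP without compound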
APP 5'UTR act: activators of APP 5'UTR luciferase reporter, primary screen, SH-SY5Y cells; SH-SY5Y APP 5'UTR luciferase reporter, luminescence; zero percent = DMSO vehicle wells; activation, % at 2 µM; 190,000 compounds, 1% hits;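 active = activation above a set limit, based on mean plus 3 SD of controls, cut at about 140% in these data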
FLuc inhib CS: firefly luciferase enzyme inhibitors, primary screen, artefact control for luciferase-based inhibitor screens, biochemical, luminescence, ATPLite. Luciferin 4-monooxygenase (Photinus pyralis), P08659. 10 min. inhibition, % at 10 µM. AID 1006, 2008. 200,000 compounds, 1.5% hits;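 active = inhibition above about 50% when tested at 10 µM, limit read from the data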
STAT1 act: STAT1 signaling activators, primary screen, cell-based, HTS, luciferase reporter; 200,000 compounds, 2.6% hits; activation (% of control), % at 5.5 µM; NIH 3T3 STAT1-luciferase reporter, IFN-gamma, luminescence; 100% = IFN-gamma alone, no compound;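 active = activation above the screen-wide mean activation plus 3 SD, cut at about 130% in these data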;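 note: raw ratio to IFN-gamma control signal so 100% means no change and 0% no light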
NF-kB expr up: activators of NF-kB expression in neurons, primary screen, cell-based, HTS | AID 1239, 2008 | fold change at 12.5 µM | human neuronal cells, NF-kB reporter expression; hits give high values | 190,000 compounds, 1.6% hits; in the data active = fold change above about 3.3
* hit, by the source's call; i = inactive; x = no result given.

SMILES | Rad51 HR inh | FLuc stim CS | APP 5'UTR act | FLuc inhib CS | STAT1 act | NF-kB expr up
Cc1cccc(NC(=O)Nc2ccc(C)c(C)c2)n1 | -1 | 0.8 | 2 | 16 | 129* | 2.1
O=C(CCCN1C(=O)/C(=C/c2cccs2)SC1=S)NNC(=O)c1cccnc1 | 42* | x | x | x | x | x
Cc1nc2sc(-c3ccccc3)nn2c(=O)c1Br | x | 0.7 | 112 | 28 | 147* | 4.5*
Cc1c(NC(=O)C2CCCCC2)cc(C(=O)N2CCOCC2)cc1[N+](=O)[O-] | 2 | 1 | 0 | 0 | 96 | 1.3
Cc1ccc(NC(=O)C2C(=O)N(C)c3ccccc32)cc1 (centres undefined) | x | 0.2 | -11 | 76* | 109 | 1.2
COCCNC(=O)c1cc(-c2ccccc2)nn1CC1CC(c2cccnc2)=NO1 (centres undefined) | -3 | x | x | x | x | x
CCC1CCC(C(=O)NC(C(=O)NCCCN2CCCCC2C)C(C)C)CC1 (centres undefined) | -23 | 1 | 17 | -4 | 99 | 0.76
Cc1ccc(/C=N/Nc2ccc(Cl)c(C(=O)O)c2)s1 | -10 | 0.9 | 166* | 9 | 143* | 8*
COc1ccc(CC(=O)Nc2nc3ccccc3[nH]2)cc1 | -21 | x | x | x | x | x
CC(NC(=O)CSc1nnc(CC(=O)Nc2ccc(Cl)c(Cl)c2)n1C)c1ccccc1 (centres undefined) | 4 | 1 | -17 | 2 | 94 | 1.2
Clc1ccc(-c2nnc(NC3=NCCCCC3)o2)cc1 | -4 | 0.2 | 152* | 78* | 77 | 1.7
CCn1ccc(C(=O)NC2=NCCS2)n1 | x | 1 | 7 | 0 | 99 | 1.2
O=C(COc1ccc(Br)cc1Cl)c1ccc[nH]1 | 18 | 0.9 | 58 | 9 | 137* | 3
Cc1ccc(-c2noc(CSc3ccccc3)n2)cc1 | 7 | 0.9 | 170* | 11 | 118 | 4.4*
Cc1ccnc(NC(=O)c2ccccc2NC(=O)C(C)(C)C)c1 | -8 | 1.1 | -2 | -9 | 98 | 1.1
COc1ccc(/C=C/CN2CCC(CO)(Cc3ccccc3Cl)CC2)cc1 | 0 | 0.9 | 5 | 6 | 102 | 1
Fc1ccccc1CSCc1nc2ccccc2[nH]1 | -8 | 1 | 18 | -2 | 131* | 2.3
O=C(N/N=C/c1ccc(Br)s1)c1c[nH]c2ccccc12 | 0 | 0.9 | 64 | 6 | 138* | 1.2
COC(=O)c1nc2ccc(N3CCOCC3)cc2c(C)c1C(=O)OC | -12 | 0.1 | 57 | 87* | 119 | 2.2
S=C1NCCC12C(=S)Nc1ccccc12 (centres undefined) | 2 | x | x | x | x | x
COc1ccc(/C=C/C(=O)N2CCCc3ccccc32)cc1 | 1 | 0.9 | -3 | 6 | 110 | 1.2
Cc1ccc(-c2nc(-c3ccccn3)no2)cc1Cl | x | 0 | 159* | 95* | 28 | 0.59
O=c1oc2cc(Cl)ccc2n1CSc1nc2ccccc2s1 | 4 | 0.9 | 0 | 10 | 119 | 8.6*
O=S(=O)(CCc1nc2ccccc2s1)c1ccc(Cl)cc1 | 5 | 1.1 | -13 | -5 | 95 | 1.1
COc1cc(C2C(C#N)=C(N)Oc3cc(N(C)C)ccc32)cc2c1OCO2 (centres undefined) | 3 | 1 | -97 | -4 | 111 | 4.8*
SMILES | Rad51 HR inh | FLuc stim CS | APP 5'UTR act | FLuc inhib CS | STAT1 act | NF-kB expr up
Cc1ccc(NC(=O)C(C)N=C2NS(=O)(=O)c3ccccc32)cc1F (centres undefined) | -5 | x | x | x | x | x
O=C(O)COc1ccccc1/C=N/NC(=O)c1ccc(F)cc1 | 3 | 0.5 | 10 | 53* | 103 | 0.98
CCn1nnc(NC(=O)c2cccc(-c3cc4ccccc4oc3=O)c2)n1 | 51* | 1 | -9 | 1 | 106 | 1.2
CCOC(=O)c1c(N)sc(C(=O)Nc2ccc3c(c2)OCO3)c1C | -3 | 0.1 | 117 | 90* | 76 | 5.5*
CC(=O)Nc1ccc(C2NC(=O)c3ccccc3O2)cc1 (centres undefined) | -2 | 1.1 | -1 | -6 | 106 | 1.1
COc1ccc(OCC(=O)Nc2ccccc2O)cc1 | 0 | 0.9 | 65 | 14 | 88 | 5.5*
Cc1ccc2cc(CN(CCCO)S(=O)(=O)c3cccc4nsnc34)c(=O)[nH]c2c1 | -4 | 1 | -17 | -1 | 86 | 0.6
Cc1cc(C)c(NS(=O)(=O)c2ccc(NC(=O)/C=C/C(=O)O)cc2)c(C)c1 | x | 1 | 16 | -3 | 91 | 1
COc1ccc(NC(=O)C(OC)c2ccccc2)cc1Cl (centres undefined) | -4 | 1 | 5 | 2 | 102 | 1.1
O=[N+]([O-])c1cc(/C=N/Nc2nc3ccccc3[nH]2)c(O)cc1O | 2 | 0.8 | -50 | 20 | 116 | 2.1
O=C(Nc1nc(-c2cccs2)cs1)C1=COCCO1 | -2 | 0.7 | 88 | 32 | 149* | 3.6*
COCCn1c(C)cc(C(=O)COC(=O)c2c(C)nn(Cc3ccccc3)c2C)c1C | -2 | 1 | 8 | -4 | 93 | 0.88
O=c1oc2ccccc2cc1-c1nc(-c2ccccc2)no1 | -10 | 0.3 | 76 | 75* | 145* | 4.1*
Cc1cccc(C)c1OCC(O)CNS(=O)(=O)c1ccccc1C(=O)N1CCCCC1 (centres undefined) | 0 | 1.1 | 12 | -8 | 103 | 0.78
COc1ccc2c(c1OC)C(=O)N(c1ccc(C)cc1)C2=O | -31 | 1 | -8 | 5 | 129* | 1.4
O=C(Nc1ccc([N+](=O)[O-])cc1)Nc1ccc2c(c1)OCCO2 | 4 | 0.6 | 132 | 40 | 134* | 4.5*
O=C(Nc1ccc(S(=O)(=O)Nc2ccccc2)cc1)c1ccc(CN2CCOCC2)cc1 | -3 | 1 | 8 | -3 | 78 | 0.75
O=C(Nc1nc2c(s1)CCCC2)Oc1ccccc1 | 2 | 0.9 | -2 | 9 | 105 | 1.3
O=C(CCCOc1ccc(Cl)cc1Cl)NN1CCOCC1 | 1 | 1 | -6 | -2 | 100 | 1.1
O=S1(=O)CCOC[C@H](Cc2ccccc2)N1Cc1ccc(Cl)cc1 | -10 | x | x | x | x | x
O=C1C2C3C=CC(CC3)C2C(=O)N1/N=C/c1ccc(O)cc1 (centres undefined) | -3 | 0.4 | 18 | 63* | 106 | 1.3
COc1ccc(C(=O)Nn2c(SCC(=O)NCc3ccco3)nc3ccccc3c2=O)cc1 | 5 | 0.5 | 77 | 54* | 93 | 0.85
COc1ccc(NC(=O)c2ccccc2F)cc1Cl | -5 | 0.6 | 120 | 38 | 119 | 4.3*
O=C(Cn1nc(-c2ccc(Cl)cc2)c2ccccc2c1=O)NN1CCOCC1 | 14 | x | x | x | x | x
CCN(CC)S(=O)(=O)c1ccc(-c2nnc(SCC(=O)Nc3nc(C)cs3)o2)cc1 | -3 | 1 | 2 | 2 | 90 | 1.1
Cc1nn(C(C)C(=O)O)c2ccccc12 (centres undefined) | -2 | 1 | 9 | -3 | 106 | 1
